{"source": "ChEMBL document CHEMBL3425429", "key": {"Rattus norvegicus": {"tested_on": "Rattus norvegicus", "assay": "Apparent volume of distribution at steady state in Sprague-Dawley rat at 10 mg/kg, po by LC/MS analysis", "format": "ADME, organism-based", "design": "dose 10 mg/kg, route oral", "details": "in vivo", "in_short": "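Single oral gavage dose in male Sprague-Dawley rats fasted overnight; serial blood drawn via surgically placed jugular vein catheters at set times, plasma separated at once and measured by HPLC-MS/MS; noncompartmental parameters fitted; n=5.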"}, "Ramos": {"tested_on": "Ramos", "assay": "Cytotoxicity against human Ramos cells assessed as cell viability after 72 hrs by MTT assay", "format": "functional, cell-based"}, "MDA-MB-231 [1]": {"tested_on": "MDA-MB-231", "assay": "Induction of apoptosis in human MDA-MB-231 cells assessed as early apoptotic cells at 0.3 uM after 48 hrs by annexin V-FITC/propidium iodide staining-based flow cytometric analysis (reference value: […])", "format": "functional"}, "[2]": {"biological_target": "Cyclin-dependent kinase 7 (Homo sapiens, UniProt P50613)", "sequence (P50613 whole entry)": "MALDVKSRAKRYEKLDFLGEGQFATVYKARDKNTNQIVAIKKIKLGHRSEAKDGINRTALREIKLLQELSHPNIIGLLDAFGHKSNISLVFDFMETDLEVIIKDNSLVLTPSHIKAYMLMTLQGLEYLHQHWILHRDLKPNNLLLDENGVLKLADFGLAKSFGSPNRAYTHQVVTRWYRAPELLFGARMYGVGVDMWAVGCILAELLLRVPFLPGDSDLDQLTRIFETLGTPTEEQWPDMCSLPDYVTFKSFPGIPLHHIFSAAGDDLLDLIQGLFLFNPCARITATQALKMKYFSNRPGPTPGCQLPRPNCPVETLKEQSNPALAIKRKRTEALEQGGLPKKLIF", "assay": "Inhibition of human CDK7", "in_short": "(§1)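 Recombinant human protein kinases screened through the Eurofins KinaseProfiler service. IC50 values are means of two independent experiments.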"}, "[3]": {"biological_target": "Cyclin-dependent kinase 2 (Homo sapiens, UniProt P24941)", "assay": "Inhibition of human CDK2", "in_short": "as §1"}, "[4]": {"biological_target": "Serine/threonine-protein kinase Chk1 (Homo sapiens, UniProt O14757)", "sequence (O14757 whole entry)": "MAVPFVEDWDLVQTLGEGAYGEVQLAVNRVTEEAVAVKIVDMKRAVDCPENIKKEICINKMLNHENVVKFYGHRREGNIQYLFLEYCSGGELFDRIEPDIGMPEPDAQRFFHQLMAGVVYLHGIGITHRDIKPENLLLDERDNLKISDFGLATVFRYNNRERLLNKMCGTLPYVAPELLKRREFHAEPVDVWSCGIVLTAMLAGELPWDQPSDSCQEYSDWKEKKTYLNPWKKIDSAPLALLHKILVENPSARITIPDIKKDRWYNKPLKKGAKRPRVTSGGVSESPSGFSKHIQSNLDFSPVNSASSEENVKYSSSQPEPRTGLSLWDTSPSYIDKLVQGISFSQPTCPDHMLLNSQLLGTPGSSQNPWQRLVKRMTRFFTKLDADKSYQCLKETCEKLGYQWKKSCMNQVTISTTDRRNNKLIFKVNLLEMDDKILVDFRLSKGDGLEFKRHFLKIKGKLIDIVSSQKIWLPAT", "assay": "Inhibition of human CHK1", "in_short": "as §1"}, "Bcr/Abl fusion protein": {"biological_target": "Bcr/Abl fusion protein (Homo sapiens, UniProt P00519)", "sequence (P00519 whole entry, the tested form may be a part)": "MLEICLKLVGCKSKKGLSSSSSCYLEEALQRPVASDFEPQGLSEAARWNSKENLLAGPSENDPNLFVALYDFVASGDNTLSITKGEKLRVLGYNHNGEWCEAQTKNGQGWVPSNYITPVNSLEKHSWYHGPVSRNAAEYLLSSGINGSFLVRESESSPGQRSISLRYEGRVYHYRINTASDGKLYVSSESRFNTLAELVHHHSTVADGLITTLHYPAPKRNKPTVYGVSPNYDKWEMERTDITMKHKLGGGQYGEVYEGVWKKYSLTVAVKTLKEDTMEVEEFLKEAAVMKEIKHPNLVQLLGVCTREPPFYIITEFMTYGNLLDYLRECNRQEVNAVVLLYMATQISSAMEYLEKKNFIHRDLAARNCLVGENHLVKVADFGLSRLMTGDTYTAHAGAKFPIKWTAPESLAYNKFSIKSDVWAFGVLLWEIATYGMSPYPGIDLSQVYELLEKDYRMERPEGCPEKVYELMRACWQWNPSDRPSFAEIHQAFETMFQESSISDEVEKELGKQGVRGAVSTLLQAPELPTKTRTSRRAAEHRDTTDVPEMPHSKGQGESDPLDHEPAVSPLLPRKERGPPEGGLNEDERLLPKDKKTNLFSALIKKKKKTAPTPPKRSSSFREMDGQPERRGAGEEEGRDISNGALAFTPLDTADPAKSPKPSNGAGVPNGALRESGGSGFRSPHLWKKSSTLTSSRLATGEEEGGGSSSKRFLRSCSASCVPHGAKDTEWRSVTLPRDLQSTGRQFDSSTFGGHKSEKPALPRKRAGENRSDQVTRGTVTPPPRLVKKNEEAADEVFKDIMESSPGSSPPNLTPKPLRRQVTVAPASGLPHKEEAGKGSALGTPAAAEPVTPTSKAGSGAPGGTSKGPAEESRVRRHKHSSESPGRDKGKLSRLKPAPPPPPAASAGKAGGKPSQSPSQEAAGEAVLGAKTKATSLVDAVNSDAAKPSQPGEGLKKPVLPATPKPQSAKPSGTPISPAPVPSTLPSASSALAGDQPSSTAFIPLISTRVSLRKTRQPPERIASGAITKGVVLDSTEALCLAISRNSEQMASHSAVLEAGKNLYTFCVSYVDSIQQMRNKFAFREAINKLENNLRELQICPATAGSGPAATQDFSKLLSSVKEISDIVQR", "sequence (P11274 whole entry, further chain, the tested form may be a part)": "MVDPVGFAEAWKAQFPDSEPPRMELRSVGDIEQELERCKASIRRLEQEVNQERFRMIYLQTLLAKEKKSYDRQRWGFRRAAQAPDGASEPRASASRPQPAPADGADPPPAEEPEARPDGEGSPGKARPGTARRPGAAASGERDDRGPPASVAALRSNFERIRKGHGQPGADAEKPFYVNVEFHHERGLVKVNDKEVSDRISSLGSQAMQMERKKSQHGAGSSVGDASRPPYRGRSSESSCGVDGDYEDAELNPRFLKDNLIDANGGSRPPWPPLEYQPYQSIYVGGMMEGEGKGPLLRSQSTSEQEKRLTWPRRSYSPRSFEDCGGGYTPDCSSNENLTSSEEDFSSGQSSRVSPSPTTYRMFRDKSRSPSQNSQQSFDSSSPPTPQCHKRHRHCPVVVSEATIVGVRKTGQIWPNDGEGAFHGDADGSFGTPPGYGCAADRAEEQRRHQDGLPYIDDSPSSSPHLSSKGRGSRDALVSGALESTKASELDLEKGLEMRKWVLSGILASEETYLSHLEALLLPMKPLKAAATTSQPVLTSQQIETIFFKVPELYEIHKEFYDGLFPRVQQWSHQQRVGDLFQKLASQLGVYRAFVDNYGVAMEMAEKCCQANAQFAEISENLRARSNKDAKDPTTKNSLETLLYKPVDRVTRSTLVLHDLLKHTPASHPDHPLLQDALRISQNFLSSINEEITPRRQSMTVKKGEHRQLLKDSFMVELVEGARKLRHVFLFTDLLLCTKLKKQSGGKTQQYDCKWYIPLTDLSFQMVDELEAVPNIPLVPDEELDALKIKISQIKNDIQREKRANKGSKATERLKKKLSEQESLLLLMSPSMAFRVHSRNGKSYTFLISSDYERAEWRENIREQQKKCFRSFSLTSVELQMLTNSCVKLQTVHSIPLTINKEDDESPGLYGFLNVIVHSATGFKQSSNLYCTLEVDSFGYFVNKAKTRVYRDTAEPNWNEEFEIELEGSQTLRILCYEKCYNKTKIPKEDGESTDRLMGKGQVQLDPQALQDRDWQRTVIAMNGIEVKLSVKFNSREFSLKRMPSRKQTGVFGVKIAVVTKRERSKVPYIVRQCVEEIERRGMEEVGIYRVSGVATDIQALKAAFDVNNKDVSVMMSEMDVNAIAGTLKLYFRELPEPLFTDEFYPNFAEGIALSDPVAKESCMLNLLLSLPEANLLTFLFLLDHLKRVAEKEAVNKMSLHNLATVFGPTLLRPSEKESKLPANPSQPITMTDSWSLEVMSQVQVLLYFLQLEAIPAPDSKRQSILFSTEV", "assay": "Inhibition of human BCR/ABL", "format": "protein assay", "in_short": "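Recombinant human BCR-ABL kinase, tested as part of a selected kinase panel through a commercial kinase-profiling service. IC50 is the mean of two independent experiments.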"}, "MDA-MB-231 [5]": {"tested_on": "MDA-MB-231", "assay": "Antitumor activity against human MDA-MB-231 cells xenografted in SCID mouse assessed as tumor growth inhibition at 30 mg/kg/day, po qd administered for 18 days measured every 3 days during compound dosing relative to vehicle-treated control", "format": "functional", "details": "read-out: TGI", "in_short": "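SCID mice (5–6 weeks) given subcutaneous injections of 5 ×10^6 MDA-MB-231 cells; at 150–200 mm3 tumors, randomized into 6 groups of 6; oral daily dosing (vehicle 25% PEG400 + 5% DMSO in sterile water), paclitaxel 10 mg/kg/week by tail vein; tumors measured every 3 days, volume = ab²/2; side effects monitored daily.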"}, "MDA-MB-231 [6]": {"tested_on": "MDA-MB-231", "assay": "Induction of apoptosis in human MDA-MB-231 cells assessed as viable cells at 0.3 uM after 24 hrs by annexin V-FITC/propidium iodide staining-based flow cytometric analysis (reference value: 95.5%)", "format": "functional", "details": "MDA-MB-231, 24 h, read-out: Activity"}, "MDA-MB-231 [7]": {"tested_on": "MDA-MB-231", "assay": "Induction of apoptosis in human MDA-MB-231 cells assessed as late apoptotic cells at 0.1 uM after 24 hrs by annexin V-FITC/propidium iodide staining-based flow cytometric analysis (reference value: 2.67%)", "format": "functional"}}, "data": [{"smiles": "CCn1nc(C#Cc2cc(C(=O)Nc3ccc(CN4CCN(C)CC4)c(C(F)(F)F)c3)ccc2C)c2c(N)ncnc21", "values": [{"measurement": "Vdss(app)", "setting": "Rattus norvegicus", "value": 38.57, "unit": "L/kg"}, {"measurement": "IC50", "setting": "Ramos", "value": 10, "unit": "µM"}, {"measurement": "Activity", "setting": "MDA-MB-231 [1]", "value": 24.1, "unit": "%"}, {"measurement": "IC50", "setting": "[2]", "value": "> 10", "unit": "µM"}, {"measurement": "IC50", "setting": "[3]", "value": "> 10", "unit": "µM"}, {"measurement": "IC50", "setting": "[4]", "value": "> 10", "unit": "µM"}, {"measurement": "IC50", "setting": "Bcr/Abl fusion protein", "value": 0.001, "unit": "µM"}, {"measurement": "inhibition in vivo at 30 mg/kg/day", "setting": "MDA-MB-231 [5]", "value": "> 100", "unit": "%"}, {"measurement": "viability at 0.3 µM", "setting": "MDA-MB-231 [6]", "value": 76.7, "unit": "%"}, {"measurement": "Activity", "setting": "MDA-MB-231 [7]", "value": 10.4, "unit": "%"}]}]}
